ChEMBL document CHEMBL4513216, “Probing the Open Global Health Chemical Diversity Library for Multistage-Active Starting Points for Next-Generation Antimalarials” (ACS Infect Dis, 2020)

Assay: Toxicity liver stage against HepG2, at 10uM
Assay type: cell-based
Parameters: test concentration 10 uM, cell line HepG2-A16-CD81EGFP
Details: human, HepG2-A16-CD81EGFP cells; read-out: INHIBITION
Outline: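 Uninfected HepG2-A16-CD81EGFP cells, 3 × 10^3 per well, 1536-well, plated on prespotted compound at 10 μM final, parasite-free screening media added to match infected plates; puromycin 10 μM positive, DMSO 0.5% negative; run in parallel with 48 h PbLuc assay at 37 °C, 5% CO2; viability by CellTiter-Glo luminescence, normalized to controls.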

CN1C(=N)NC(=O)/C1=C\c1ccc(-c2ccc(F)cc2)o1
cytotoxicity at 10 µM: 13.5%

CCOc1ccccc1CNS(=O)(=O)c1ccc2c(c1)CCCC(=O)N2
cytotoxicity at 10 µM: 7.89%

CCOc1ccc2[nH]c3c(N(C)CC4OCCO4)ncnc3c2c1
cytotoxicity at 10 µM: 15.2%

O=C(Cc1cnc(-c2c(Cl)cccc2Cl)s1)N1CCOCC1
cytotoxicity at 10 µM: 3.29%

COCCn1cnc2ccc(NC(=O)c3ccccn3)cc2c1=O
cytotoxicity at 10 µM: -6.81%

O=C([C@H]1C[C@H]2OCC[C@H]2N(C(=O)c2ccnnc2)C1)N1CCCCO1
cytotoxicity at 10 µM: 4%

COC[C@H]1CCC[C@]12CN(Cc1cccc(C)n1)CCO2
cytotoxicity at 10 µM: 2.23%

COCCN1CCn2c(nc3cc(C(=O)NC(C)C)ccc32)C1
cytotoxicity at 10 µM: 2.38%

CC(C)n1c(=O)c2sccc2n(CC(=O)Nc2cccc(Cl)c2)c1=O
cytotoxicity at 10 µM: 8.93%

O=C(CCn1nc(C(F)(F)F)c(Cl)c1C1CC1)NN1CCOCC1
cytotoxicity at 10 µM: 7.69%

CCn1ncc2c(C(F)(F)F)cc(-c3cnn(C)c3)nc21
cytotoxicity at 10 µM: 3.67%

CN(C)CC1(O)CCN(C(=O)Cc2ccc3c(c2)CCC3)C1 (configuration not stated)
cytotoxicity at 10 µM: -7.84%

Cc1cc(Nc2cnccn2)cc(C2CCCNC2)n1 (configuration not stated)
cytotoxicity at 10 µM: 4.75%

COCCNC(=O)C(C)n1nc(-c2ccc(C)o2)cc(N)c1=O (configuration not stated)
cytotoxicity at 10 µM: 1.26%

Cc1ncc(C(=O)N2CCC(C(=O)NC3CCCC3)C2)c(C)n1 (configuration not stated)
cytotoxicity at 10 µM: 6.3%

CN(c1cccnn1)[C@@H]1CC[C@@H]2CN(Cc3ccccc3C(=O)O)C[C@@H]21
cytotoxicity at 10 µM: 7.43%

CN(C)CCNC(=O)CC1CCN(c2cccnn2)CC1
cytotoxicity at 10 µM: 6.04%

Cc1ccc(S(=O)(=O)N2C[C@H]3C[C@H](NC(=O)C(C)C)[C@H]3C2)cc1
cytotoxicity at 10 µM: -4.59%

CC1CCCN(Cc2c(C3CC3)[nH]c3ncccc23)C1 (configuration not stated)
cytotoxicity at 10 µM: -34.1%

CNC(=O)C1(c2cnccn2)CCCN1C(=O)c1ncccc1C (configuration not stated)
cytotoxicity at 10 µM: 4.22%

Cc1nc(C2CCN(S(=O)(=O)c3ccc4c(c3)CCO4)CC2)n[nH]1
cytotoxicity at 10 µM: -8.91%

Cc1cc(CSCc2csc(CS(C)(=O)=O)n2)no1
cytotoxicity at 10 µM: -2.49%

Cc1noc(NCc2cn(C)nc2-c2ccncc2)n1
cytotoxicity at 10 µM: -3.48%

Cc1cc(NC(=O)C2CCN(c3nnc(C)c(C)c3C#N)CC2)no1
cytotoxicity at 10 µM: -4.11%

Cc1nc(CN2CCN(S(=O)(=O)N3CCCCC3)CC2)oc1C
cytotoxicity at 10 µM: 3.64%

CC(C)CCS(=O)(=O)CC(=O)N1CCCC1c1cnn(C)c1 (configuration not stated)
cytotoxicity at 10 µM: 0.528%

Cc1cn2c(CN(C)C(=O)c3cccnc3O)c(C)nc2s1
cytotoxicity at 10 µM: -8.59%

CC(Nc1ccc(CN2CCCC2=O)cc1)c1ccc(C#N)cc1 (configuration not stated)
cytotoxicity at 10 µM: 6.29%

N#Cc1ccccc1OCCN1CCCC(c2noc(C3CC3)n2)C1 (configuration not stated)
cytotoxicity at 10 µM: 5.87%

NS(=O)(=O)CCNC(=O)C1(c2ccccc2)CC1
cytotoxicity at 10 µM: -0.18%

CC(C)C1CN(C(=O)c2ccncc2)CCS1 (configuration not stated)
cytotoxicity at 10 µM: 9.72%

COCCC(=O)Nc1nc2c(OC)cc(F)cc2s1
cytotoxicity at 10 µM: -0.327%

CC(C)OCCOCc1cccc(NC(=O)N2CCCC(O)C2)c1 (configuration not stated)
cytotoxicity at 10 µM: -5.01%

COC(C)C(=O)NS(=O)(=O)c1ccc(F)c(C(F)(F)F)c1 (configuration not stated)
cytotoxicity at 10 µM: -4.04%

CCCc1noc(CS(=O)(=O)c2cccc(OC)c2)n1
cytotoxicity at 10 µM: 17.4%

CCN(CC)C(=O)Nc1ccc(C(=O)N(C)C)c(C)c1
cytotoxicity at 10 µM: 7.52%

OC(CN1CCCc2cc(OC(F)F)ccc21)Cn1cccn1 (configuration not stated)
cytotoxicity at 10 µM: 6.85%

CCN1CCCCC1C(=O)Nc1cccc(-c2nnc[nH]2)c1 (configuration not stated)
cytotoxicity at 10 µM: 4.03%

Cc1ccc(N2CCCC(N(C)Cc3cc(C)no3)C2)nn1 (configuration not stated)
cytotoxicity at 10 µM: 11.9%

CN(C)CCn1c(=O)oc2ccc(NC(=O)C3CCCO3)cc21 (configuration not stated)
cytotoxicity at 10 µM: 0.743%

Cn1ccnc1CNC1CCCN(Cc2noc(C3CC3)n2)C1 (configuration not stated)
cytotoxicity at 10 µM: -11.1%

O=C(CCc1cccc(F)c1F)N1CCN(Cc2ccco2)CC1
cytotoxicity at 10 µM: -11.5%

CS(=O)(=O)NCc1ncn2c1CN(C(=O)C1CCCO1)CCC2 (configuration not stated)
cytotoxicity at 10 µM: -110%

CCN1C[C@H]2N(c3ncccn3)CCC[C@@]2(C(=O)NCC2CC2)C1
cytotoxicity at 10 µM: -97.3%

CCC(O)Cn1nc(CCSC)nc1-c1ccc2c(c1)OCCO2 (configuration not stated)
cytotoxicity at 10 µM: -0.268%

Cc1c(CN2CCCC(C(=O)CCc3ccccc3)C2)cc(C#N)n1C (configuration not stated)
cytotoxicity at 10 µM: -5.76%

NCC1CCCN(c2nc(-c3ccccc3)nc3c2CCNCC3)C1 (configuration not stated)
cytotoxicity at 10 µM: -10.3%

COc1ccccc1OC1CN(C(=O)C2CNCC(=O)N2)C1 (configuration not stated)
cytotoxicity at 10 µM: 5.46%

c1cc(C2CCN(Cc3ccc4c(c3)OCO4)CC2)ccn1
cytotoxicity at 10 µM: -2.98%

CCc1cc(N(C)CCCO)n2nccc2n1
cytotoxicity at 10 µM: 1.77%

O=C(O)CNc1cc(-c2cc(C3CC3)ncn2)c2cc[nH]c2n1
cytotoxicity at 10 µM: 7.69%

CCC1c2cccn2CCN1C(=O)c1cc(OC)nc(OC)n1 (configuration not stated)
cytotoxicity at 10 µM: 15%

CCc1ncc2c(n1)CN(c1cc(N3CCN(C)CC3)nc(N)n1)C2
cytotoxicity at 10 µM: 22.8%

Cc1ccccc1-n1cc(C2=CCN(CCN3CCOCC3)CC2)cn1
cytotoxicity at 10 µM: -5.06%

COC(=O)CCC(=O)N(C/C=C/c1ccccc1)CCO
cytotoxicity at 10 µM: 3.28%

CC(C)Cn1cncc1CNC(=O)c1cccc(Cn2cccn2)c1
cytotoxicity at 10 µM: -3.12%

CN1CCC(N(CCc2ccccc2)Cc2noc(C3CC3)n2)CC1
cytotoxicity at 10 µM: -3.49%

NC(=O)CN1CC2(CCC1=O)CCN(Cc1ccccc1F)CC2
cytotoxicity at 10 µM: 1.81%

COCc1nnc(C(=O)N(C)Cc2ccc(OC)cc2)o1
cytotoxicity at 10 µM: -0.164%

O=S1(=O)COCCN1Cc1ccc(F)c(C(F)(F)F)c1
cytotoxicity at 10 µM: 7.52%

CN(Cc1ccon1)CC1CCOc2ccccc2C1 (configuration not stated)
cytotoxicity at 10 µM: -6.95%

Cc1cc(=O)[nH]c(SC(C)C(=O)N2CCCN(C3CCCC3)CC2)n1 (configuration not stated)
cytotoxicity at 10 µM: -8.04%

Cc1nc2c(c(N(C)C)n1)CCN(C(=O)c1sccc1S(N)(=O)=O)C2
cytotoxicity at 10 µM: -2.29%

Cc1nc(CN2CCCC(NCc3ccc4c(c3)CCO4)C2)no1 (configuration not stated)
cytotoxicity at 10 µM: -3.61%

CCc1nc(C2CCCN2Cc2ccno2)no1 (configuration not stated)
cytotoxicity at 10 µM: 2.52%

c1ccc(Cc2noc(CN3CCc4cncnc4C3)n2)cc1
cytotoxicity at 10 µM: -5.91%

COc1cc(CCC(=O)NC(C)C)ccc1OCC(F)(F)F
cytotoxicity at 10 µM: -4.24%

CCCc1nc(C)c(C(=O)NCCNc2ncccn2)s1
cytotoxicity at 10 µM: -7.22%

Cn1ncc2c(=O)[nH]c(CN3CCCC3CC(C)(C)C)nc21 (configuration not stated)
cytotoxicity at 10 µM: -1.09%

Cn1ncc2c(=O)[nH]c(CN3CCCC3CCc3ccccc3)nc21 (configuration not stated)
cytotoxicity at 10 µM: -8.21%

Cc1cccc(-c2nc(CNC3CCc4nc(C)nn4C3)no2)c1 (configuration not stated)
cytotoxicity at 10 µM: -4.3%

CCOc1cc(C)nc(N2CCN(C(=O)c3cc(C)on3)CC2)n1
cytotoxicity at 10 µM: -1.61%

Cc1ccc(C(=O)NS(=O)(=O)c2c(Cl)cccc2Cl)c(=O)[nH]1
cytotoxicity at 10 µM: -0.855%

COc1c(C2CCCN2CC(=O)Nc2cccnc2)c(C)nn1C (configuration not stated)
cytotoxicity at 10 µM: -2.39%

CC(NCc1c(C(C)C)nn(C)c1N1CCOCC1)C(=O)N(C)C (configuration not stated)
cytotoxicity at 10 µM: -10.7%

Cc1cc(CN2CCC(N(C)Cc3noc(C4CC4)n3)C2)on1 (configuration not stated)
cytotoxicity at 10 µM: 1.54%

CNc1nc(CNC(=O)Nc2ccccc2C(F)(F)F)cs1
cytotoxicity at 10 µM: -0.896%

Cc1cccc(CN(C(=O)NCc2ccccn2)C2CC2)c1
cytotoxicity at 10 µM: -6.73%

COc1c(C2CCCN2C(=O)c2c(C)noc2C)c(C)nn1C (configuration not stated)
cytotoxicity at 10 µM: 0.471%

c1ccc(Cc2nnc(CN3CCOC(Cn4cccn4)C3)o2)cc1 (configuration not stated)
cytotoxicity at 10 µM: -8.48%

COc1cc(Cl)ccc1C(=O)N1CCCC(n2nc(C)nc2C)C1 (configuration not stated)
cytotoxicity at 10 µM: -5.8%

Cc1nc(CC(=O)N2CCCC2Cn2cccn2)cs1 (configuration not stated)
cytotoxicity at 10 µM: -11.2%

CCc1nc(C2CCCN2CC(=O)Nc2cc(C)nn2C)no1 (configuration not stated)
cytotoxicity at 10 µM: -7.82%

CNc1snc(C)c1C(=O)N1CCCC(n2nc(C)nc2C)C1 (configuration not stated)
cytotoxicity at 10 µM: -7%

Cc1cnn(CC2CN(c3ncnc4[nH]ccc34)CCO2)c1 (configuration not stated)
cytotoxicity at 10 µM: -1.91%

COc1ccccc1OCCNCCn1cccn1
cytotoxicity at 10 µM: -4.53%

Cc1cnn(CC(C)NCc2csc(-c3cccs3)n2)c1 (configuration not stated)
cytotoxicity at 10 µM: -5.8%

O=C(CCc1ccco1)N1CCCN(Cc2cscn2)CC1
cytotoxicity at 10 µM: 3.28%

CC(C)N1CCN(C(=O)C(C)n2cncn2)CC1 (configuration not stated)
cytotoxicity at 10 µM: 0.724%

CSc1ccc(CNC(=O)NCC(O)c2cccc(F)c2)cc1 (configuration not stated)
cytotoxicity at 10 µM: -6.16%

Cc1cnc(C(=O)NCc2ccc3c(c2)CCCN3C)cn1
cytotoxicity at 10 µM: -4.92%

CC(C)=CCN1CCOC(Cn2cccn2)C1 (configuration not stated)
cytotoxicity at 10 µM: 2.4%

CC(C)CN1CC(C(=O)NCc2cccnc2-n2cccn2)CC1=O (configuration not stated)
cytotoxicity at 10 µM: -1.04%

CCc1noc(CNCC2CCCN2c2cccnn2)n1 (configuration not stated)
cytotoxicity at 10 µM: 2.11%

Cc1nnc(C2Cc3ccccc3CN2Cc2c(C)noc2C)o1 (configuration not stated)
cytotoxicity at 10 µM: -13.7%

Cc1nnc(CN(C)CC2CCCN2c2cccnn2)o1 (configuration not stated)
cytotoxicity at 10 µM: -0.514%

CCc1nc(C2CCCN2C(=O)c2nc(C)n3ccccc23)no1 (configuration not stated)
cytotoxicity at 10 µM: 1.85%

Cc1cc(C(=O)N2CCc3nnc(N(C)C)cc3C2)c(C)n1C1CC1
cytotoxicity at 10 µM: 1.56%

Fc1ccc(OCCCN2CCOC(Cn3cncn3)C2)cc1 (configuration not stated)
cytotoxicity at 10 µM: -1.03%

O=C(NCCNc1ncccn1)C1CC(=O)N(CC(F)(F)F)C1 (configuration not stated)
cytotoxicity at 10 µM: -9.02%

CC(C)C(=O)NCc1cccc(N2CCCCC2=O)c1
cytotoxicity at 10 µM: -1.73%

Cc1nnc(N2C[C@H](OCc3ccncc3)[C@H]3OCCC[C@H]32)s1
cytotoxicity at 10 µM: 13.6%

Cc1ccc(C(=O)N2C[C@@H]3CCN(c4cccnc4)C[C@@H]3C2)cn1
cytotoxicity at 10 µM: -75.9%

Cn1ccnc1NC[C@@H]1CCC[C@@H]2CN(Cc3cccnc3)C[C@@H]21
cytotoxicity at 10 µM: 5.55%

O=C(Cc1ccccc1)N1CCCC2(COCCN(CC3CC3)C2)C1 (configuration not stated)
cytotoxicity at 10 µM: -1.03%

Cn1nnc2c1CCN(C(=O)C1CCC1)C2COCCN1CCCC1 (configuration not stated)
cytotoxicity at 10 µM: 11%

c1cnc(NCc2cncc3c2CCN(Cc2ccoc2)C3)nc1
cytotoxicity at 10 µM: -70.9%

CCOCC1CN(C(=O)CS(C)(=O)=O)Cc2cnn(C)c21 (configuration not stated)
cytotoxicity at 10 µM: -6.63%

COCC1CN(c2ccncn2)Cc2cnn(CC3CCCC3)c21 (configuration not stated)
cytotoxicity at 10 µM: 4.83%

COCC1CC2(CCN(S(=O)(=O)C3CC3)CC2)CN1c1ncccn1 (configuration not stated)
cytotoxicity at 10 µM: -2.01%

CN1CC(=O)N(c2cccc(F)c2)CC12CCN(CC1CC1)C2 (configuration not stated)
cytotoxicity at 10 µM: 2.26%

CO[C@@H]1CCN(C(=O)Cc2cccc(F)c2)[C@H]1Cc1cccnc1
cytotoxicity at 10 µM: -4.89%
